UPR XBP1 act: adaptive UPR (XBP1) activation; hit rate 0.33% among 330,000; activation, % at 20 µM; CHO-XBP1 luciferase reporter, IRE1-XBP1 UPR activation, luminescence; percent of tunicamycin response, DMSO as zero; AID 463104;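 active means versus positive control, 20 µM dose yields 30% or more activation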;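 further: 100% = tunicamycin at 10 µg/mL and 0% = DMSO only wells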
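Test system: CHO-XBP1 luciferase reporter cells | Buffer or medium: Serum-containing F12 medium, 10% FBS | Schedule: 6 h compound exposure at 37 °C, 5% CO2 | Detection: Steady-Glo luciferase glow luminescence, 10 min after reagent addition | Read-out basis: Activation, % of tunicamycin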
CHOP UPR activ: apoptotic UPR (CHOP) activation. hit rate 0.34% among 330,000. CHO-CHOP luciferase reporter, luminescence; percent of tunicamycin response over DMSO baseline. activation, % at 10 µM;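 active means at 10 µM dose, activation of 40% or more, normalized to positive control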;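 further: 100% = tunicamycin at 10 µg/mL and 0% = DMSO alone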
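Material: CHO-CHOP cells, stable luciferase reporter of PERK-eIF2a-CHOP signalling; quantity: 500 reporter cells seeded per well; buffer or medium: F12 medium containing 10% fetal bovine serum; compound: one dose, 10 µM in 0.5% DMSO; incubation: 6 h compound treatment, 37 °C; measured by: Steady-Glo luciferase luminescence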
Beta2AR agonist: human beta-2 adrenergic receptor agonism by FAP; P07550; AID 504454; Am2.2-beta2AR cells, FAP receptor internalization, flow cytometry; hit rate 0.43% among 340,000; response, % (test concentration not listed);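 active means response above a set limit, near 3 SD of response in nonfluorescent compounds, cut at about 42% in these data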
VLA-4 inh: inhibition in a human VLA-4 binding assay. hit rate 0.2% among 330,000. P13612. VLA-4 expressing cells, ligand binding flow cytometry. inhibition, % (about 7 µM as worked out from the volumes in the protocol); in the data active means inhibition above about 50%
CHOP inh: inhibitors of CHOP induction in ER stress response; CHO-K1 CHOP-promoter luciferase, tunicamycin-induced, 15-18 h; hit rate 3.8% among 220,000; inhibition, % at 10 µM;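 active means compounds that reduced the stress-induced luciferase reporter signal by more than about 70% of percent inhibition, limit read from the data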;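 further: 0% = tunicamycin plus vehicle and 100% = wells without tunicamycin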
* marks the source's active call; other numbers are inactive results. The sample as a whole holds a higher share of hits than the screen did.

Screening N#C/C(=C\Nc1ccc2c(c1)OCCO2)c1nc2ccccc2[nH]1 returned UPR XBP1 act 7, CHOP UPR activ 3, Beta2AR agonist 4, VLA-4 inh -13 and CHOP inh 74*.
Cc1cccc2cc(C#N)c(NCCNC(=O)NC3CCCCC3)nc12 was read as UPR XBP1 act 0, CHOP UPR activ 1, Beta2AR agonist 0, VLA-4 inh 6 and CHOP inh 72*.
`COc1ccc(C(=O)c2sc(NC(C)C)nc2N)cc1OC` gave UPR XBP1 act 1, CHOP UPR activ -4, Beta2AR agonist 5, VLA-4 inh -13 and CHOP inh 46.
Nc1nc2n(n1)C(c1cccc(Br)c1)CC(c1ccc(F)cc1)N2 (stereo unspecified) was read as UPR XBP1 act -1, CHOP UPR activ -1, Beta2AR agonist 3, VLA-4 inh 11 and CHOP inh 8.
Screening Cc1ccc(NC(=O)c2cc(C)n(-c3ccccc3)c2C)cc1 returned UPR XBP1 act -5, CHOP UPR activ -8, Beta2AR agonist 12, VLA-4 inh 24 and CHOP inh 72*.
CC[N+]1=C(C)C(C)(C)c2cc(C)ccc21 was read as UPR XBP1 act 2, CHOP UPR activ 0, Beta2AR agonist -31, VLA-4 inh inactive and CHOP inh 74*.
`CC(=O)N(c1ccc(C)cc1)S(=O)(=O)c1ccc(Cl)cc1` gave UPR XBP1 act -1, CHOP UPR activ 1, Beta2AR agonist -4, VLA-4 inh 15 and CHOP inh 0.
Screening Cc1ccc(C(C)C)c(OCCNC(=S)Nc2cccc3ccccc23)c1 returned UPR XBP1 act 4, CHOP UPR activ 0, Beta2AR agonist 0, VLA-4 inh -5 and CHOP inh 76*.
For CCOc1ccc(NC(=S)N2CCN(S(=O)(=O)c3ccccc3)CC2)cc1 the results were UPR XBP1 act -6, CHOP UPR activ -2, Beta2AR agonist 2 and VLA-4 inh -15.
For O=C1c2cccc3c(N4CCCCC4)ccc(c23)C(=O)N1c1ccccn1 the results were UPR XBP1 act -3, CHOP UPR activ 0, Beta2AR agonist 0, VLA-4 inh -8 and CHOP inh 20.
`O=c1c2ccccc2sn1-c1nccs1` gave Beta2AR agonist 1 and CHOP inh 94*.
`Cc1ccc(N2CCN(C(=O)c3ccccc3Br)CC2)c(C)c1` gave UPR XBP1 act 0, CHOP UPR activ 0, Beta2AR agonist 5, VLA-4 inh 2 and CHOP inh 87*.
`O=C(NCc1cccnc1)C1CCN(S(=O)(=O)c2cc(Cl)ccc2Cl)CC1` gave UPR XBP1 act -4, CHOP UPR activ -3, Beta2AR agonist -3 and VLA-4 inh 8.
Cc1cc(C)c(S(=O)(=O)c2ccccc2C)c(OCC(C)(C)C)n1 was read as UPR XBP1 act -3, CHOP UPR activ 2, Beta2AR agonist 9, VLA-4 inh 4 and CHOP inh 75*.
For Cc1cc(NC(=O)CCl)n(-c2nc3ccccc3s2)n1 the results were UPR XBP1 act 3, CHOP UPR activ 11, Beta2AR agonist 1, VLA-4 inh 40 and CHOP inh 77*.
`CC(C)(C)c1ccc(CNc2ccc([N+](=O)[O-])cn2)cc1` gave Beta2AR agonist 9, VLA-4 inh 11 and CHOP inh 87*.
O=C(NC(NC(=O)c1ccccc1)c1ccccc1)c1ccccc1 was read as UPR XBP1 act -2, CHOP UPR activ 0, Beta2AR agonist 4, VLA-4 inh 7 and CHOP inh 80*.
For COc1ccc(-n2cnnc2SCC(=O)NC2CCCCC2)cc1 the results were UPR XBP1 act -3, CHOP UPR activ 1, Beta2AR agonist 1 and VLA-4 inh 35.
`CCC1CCCCN1c1nc(-c2cccc(OC)c2O)nc2ccccc12` (stereo unspecified) gave UPR XBP1 act -2, CHOP UPR activ 1, Beta2AR agonist 9, VLA-4 inh 6 and CHOP inh 34.
Screening COc1ccc(N2CCN(C(=O)C3CCC(Cn4c(=S)[nH]c5ccccc5c4=O)CC3)CC2)cc1 (stereo unspecified) returned UPR XBP1 act 0, CHOP UPR activ 3, Beta2AR agonist -3, VLA-4 inh 2 and CHOP inh 71*.
For O=C(CCC1CCCCC1)NC1CCCCC1 the results were UPR XBP1 act -1, CHOP UPR activ 3, Beta2AR agonist -17 and VLA-4 inh 17.
C/C(=N\Nc1nc2ccc(Cl)cc2o1)c1ccccc1 was read as UPR XBP1 act 2, CHOP UPR activ 2, Beta2AR agonist -3, VLA-4 inh 6 and CHOP inh -22.
For COC(=O)CNc1nc(Cl)nc(Nc2ccc(Cl)cc2)n1 the results were UPR XBP1 act -1, CHOP UPR activ 3, Beta2AR agonist 0, VLA-4 inh -5 and CHOP inh 74*.
`Cc1cccc([C@@H]2[C@@H]3C(=O)N(Cc4ccccc4)C(=O)[C@@H]3[C@]3(C)C(=O)N(c4ccc(C(F)(F)F)cc4)C(=O)N23)c1` gave UPR XBP1 act 0, CHOP UPR activ 0, Beta2AR agonist -3 and VLA-4 inh -6.
`CC(C)c1nc(N2CCN(C(=O)c3ccccc3)CC2)c(C#N)c2c1COC(C)(C)C2` gave UPR XBP1 act 0, CHOP UPR activ 4, Beta2AR agonist 2, VLA-4 inh 28 and CHOP inh 91*.
Screening CCN(Cc1ccncc1)C(=O)c1cccc(S(=O)(=O)N2CCCCC2)c1 returned UPR XBP1 act 0, CHOP UPR activ 0, Beta2AR agonist -8 and VLA-4 inh -1.
For CC(C)OC(=O)C(C(=O)C(F)(F)F)c1cc(NS(=O)(=O)c2ccc3ccccc3c2)c2ccccc2c1O (stereo unspecified) the results were UPR XBP1 act -1, CHOP UPR activ 3, Beta2AR agonist 18, VLA-4 inh -6 and CHOP inh 92*.
Screening Cc1cc(C)n2nc(C(=O)OCC(=O)NNC(=O)c3ccccc3)nc2n1 returned UPR XBP1 act -1, CHOP UPR activ 0, Beta2AR agonist -4 and VLA-4 inh -10.
Screening COc1ccc(/C=C2/SC(=S)N(CCC(=O)O)C2=O)cc1 returned UPR XBP1 act -3, CHOP UPR activ -7, Beta2AR agonist -6, VLA-4 inh 24 and CHOP inh 84*.
`CC1(C)Cc2c(sc3nc[nH]c(=O)c23)CO1` gave UPR XBP1 act -1, CHOP UPR activ 0, Beta2AR agonist 1, VLA-4 inh -5 and CHOP inh 17.
Cc1c(C(=O)Nc2ccc(-c3nnc4n3CCCCC4)cc2)oc2c1ccc1ccccc12 was read as UPR XBP1 act -2, CHOP UPR activ 5, Beta2AR agonist 19, VLA-4 inh 27 and CHOP inh 95*.
`O=C(NCc1ccc2c(c1)OCO2)c1nc(Cn2cc([N+](=O)[O-])cn2)no1` gave UPR XBP1 act -6, CHOP UPR activ 4, Beta2AR agonist 1 and VLA-4 inh 2.
`O=C(Oc1ccc2cc(Br)ccc2c1)N1CCCCCC1` gave UPR XBP1 act 8, CHOP UPR activ 4, VLA-4 inh -1 and CHOP inh 85*.
